The structures appear in SMILES notation. Results filed as inconclusive are left out. Active and inactive are the calls of the source.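 How the source made its calls: active means duplicate-averaged calcium signal falling below the mean of the agonist-only control wells less 5 SD; inactive means the rest, inconclusive results apart.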

Data on 34 molecules can be found in PubChem BioAssay AID492988 (Johns Hopkins Ion Channel Center, 2010).

This test relates to Transient receptor potential cation channel subfamily C member 4 (TRPC4beta), mouse. Put plainly: TRPC4 channel inhibitors, SAR follow-up, cell-based, HEK293 TRPC4beta/mu-opioid, Fluo-4 calcium flux, single concentration (AID 492988). The note with it: DAMGO-evoked Fluo4 calcium flux, at 10 µM, stronger effect = higher value. The essentials:
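Material: HEK293 cells stably expressing TRPC4beta plus mu-opioid receptor | Reagent: DAMGO mu-opioid agonist, submaximal dose then ECmax dose | Doses: Single concentration per test compound | Times: Compound 110 s, submaximal DAMGO 110 s | Detection: Fluo4 calcium-sensitive dye fluorescence, calcium flux | Measure: Peak-minus-trough fluorescence over baseline, integrated ratio, mean % inhibition | Replicates: Duplicates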
A general note: Calcium assays in cells follow changes in intracellular calcium, usually with a dye or a luminescent sensor.
As for `Cc1cc(N2CCOc3ccccc32)nc2ccccc12`, the inhibition is 63%.
For `c1ccc(-c2cc(N3CCCCC3)nc3ccccc23)cc1`, the inhibition is 55.9%.
For the molecule `Cc1cc(N2CCN(c3ncccn3)CC2)nc2ccccc12`, the inhibition is 6.42% (inactive).
Take `COc1ccc(N2CCN(c3cc(C)c4ccccc4n3)CC2)cc1`: the inhibition is -82.8% (inactive).
On to `Cc1ccnc(N2CCCC2)c1`, for which the inhibition is 44.1%.
Take `Cc1cc(N2CCCCC2)nc2ccc(F)cc12`: the inhibition was 72.9%.
For `CCN(CC)c1cc(C)c2ccccc2n1` the value was 61.2%; for `Cc1cc(N2CCCC2)nc2ccc(F)cc12`, 91.3%.
Turning to `Cc1cc(N(C)CCN(C)C)nc2ccccc12`, the inhibition is -249% (inactive).
Consider `Cc1cc(N2CCCC(O)C2)nc2ccccc12` (centres undefined), for which the inhibition is 69.3%.
For `Cc1cc(N2CCN(CC3CCCO3)CC2)nc2ccccc12` (centres undefined), the inhibition is -51.3% (inactive).
Turning to `FC(F)(F)c1cc(N2CCCCC2)nc2ccccc12`, the inhibition was 39.7% (inactive).
As to `Cc1cc(N2CCOCC2)nc2ccccc12`, the inhibition was 42.6%.
The value for `Cc1cc(N2CCC(C)CC2)nc2ccccc12` was 91.6%; that for `Cc1cc(N2CCN(C)CC2)nc2ccccc12` was -157% (inactive).
For `Cc1cc(N2CCN(c3ccccc3C#N)CC2)nc2ccccc12` the value was 42% (inactive); for `Cc1ccnc(N2CCCCC2)c1`, 50.8%; for `Cc1cc(N2CCNCC2)nc2ccccc12`, -292% (inactive).
Consider `COc1ccccc1N1CCN(c2cc(C)c3ccccc3n2)CC1`, for which the inhibition was 72.2%.
For `CCc1ccc2nc(N3CCCC3)cc(C)c2c1` the value was 91.5%; for `Cc1ccnc(N2CCCC2)n1`, 38% (inactive); for `Cc1ccc2nc(N3CCCC3)cc(C)c2c1`, 93%.
On to `Cc1cc(N2CCCC2)nc2c(C)cccc12`, for which the inhibition is 70.1%.
The value for `c1ccc(-c2cc(N3CCCC3)nc3ccccc23)cc1` was 79.9%.
In the case of `Cc1cc(N2CCN(c3ccncc3)CC2)nc2ccccc12`, the inhibition is 29.5% (inactive).
As for `COCCN(C)c1cc(C)c2ccccc2n1`, the inhibition is 24.5% (inactive).
Consider `Cc1cc(N2CC(C)CC(C)C2)nc2ccccc12` (centres undefined), for which the inhibition was 32.4% (inactive).
For `Cc1cc(N2CCCCC2)nc2ccccc12`, the inhibition was 90%.
In the case of `Cc1cc(N2CCC(N3CCOCC3)CC2)nc2ccccc12`, the inhibition was 11.7% (inactive).
The value for `Cc1cc(N2CCCC2)nc2ccccc12` was 84.9%.
As to `Cc1cc(N2CCC[C@@H]2C)nc2ccccc12`, the inhibition was 90%.
As for `FC(F)(F)c1cc(N2CCCC2)nc2ccccc12`, the inhibition is -10.6% (inactive).
Consider `Cc1ccnc(N2CCCCC2)n1`, for which the inhibition is 38.2% (inactive).
Turning to `Cc1cc(N2CCCCC2)nc2c(C)cccc12`, the inhibition was 46.4%.

Usually inhibition stands for the relative decrease from the control value, in per cent.
